Converted amounts (≈) assume the structure as drawn.
What was measured:
Rattus norvegicus [1] = assay: Unbound Cmax in Wistar Han IGS rat at 30 mg/kg, po qd administered for 1 month; type: ADME, organism-based; conditions: in vivo
Method in brief: (§1)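 Wistar Han rats were dosed orally once daily for 14 days (exploratory, 5/sex/dose) or 1 month (toxicity, 10/sex/dose). Toxicokinetic satellite animals (3–4/sex/dose) were used, and steady-state systemic exposure is given as the mean of male and female values combined.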

Rattus norvegicus [2] = assay: Unbound AUC in Wistar Han IGS rat at 30 mg/kg, po qd administered for 1 month; type: ADME, organism-based; conditions: in vivo; method in brief: as §1
[3] = Toxicity in po dosed beagle dog administered as qd for 14 days; type: organism-based, Canis lupus familiaris; conditions: in vivo
Canis familiaris [4] = assay: Unbound Cmax in beagle dog at 100 to 150 mg/kg, po qd administered for 1 month; type: ADME, organism-based, Canis lupus familiaris; conditions: in vivo
Method in brief: (§2)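 Beagle dogs were dosed orally once daily in a 14-day exploratory study or 1-month toxicity studies. Steady-state systemic exposure over the 24 h dosing interval is reported as the mean of male and female values combined.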

Canis familiaris [5] = assay: Unbound AUC in beagle dog at 50 mg/kg, po qd administered for 1 month; type: ADME, organism-based, Canis lupus familiaris; conditions: in vivo; method in brief: as §2
Canis familiaris [6] = assay: Toxicity in telemetered beagle dog assessed as change in blood pressure at 5 mg/kg administered via oral gavage measured over 24 hrs; type: organism-based, Canis lupus familiaris; conditions: in vivo
Canis familiaris [7] = assay: Toxicity in beagle dog assessed as decrease in food consumption at 150 mg/kg, po qd administered for 10 days; type: organism-based, Canis lupus familiaris; conditions: in vivo, 240 h
Canis familiaris [8] = assay: Toxicity in beagle dog assessed as decrease in food consumption at 100 mg/kg, po qd administered starting on day 11 post 150 mg/kg dosing period and continuing for 20 days; type: organism-based, Canis lupus familiaris; conditions: in vivo, 480 h
Rattus norvegicus [9] = assay: In vivo inhibition of DGAT2 in Wistar Han IGS rat assessed as coverage of in vitro IC50 for rat DGAT2 at 30 mg/kg, po qd administered for 1 month; type: functional; set-up: scale not given: the % may be the effect or the level left
Method in brief: (§3)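 Wistar Han rats, once-daily oral dosing for 14 days (exploratory, 5/sex/dose) or 1 month (10/sex/dose); toxicokinetics in 3–4/sex/dose with sexes combined; coverage is the average % above rat DGAT2 IC50 at steady state over the 24 h dosing interval.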

Rattus norvegicus [10] = assay: In vivo inhibition of DGAT2 in Wistar Han IGS rat assessed as coverage of in vitro IC50 for rat DGAT2 at 60 mg/kg, po qd administered for 1 month; type: functional; set-up: scale not given: the % may be the effect or the level left; method in brief: as §3
Rattus norvegicus [11] = assay: In vivo inhibition of DGAT2 in Wistar Han IGS rat assessed as coverage of in vitro IC50 for rat DGAT2 at 300 mg/kg, po qd administered for 1 month; type: functional; set-up: scale not given: the % may be the effect or the level left; method in brief: as §3
Canis familiaris [12] = assay: Toxicity in telemetered beagle dog assessed as increase in heart rate at 25 mg/kg administered via oral gavage measured over 24 hrs; type: organism-based, Canis lupus familiaris; conditions: in vivo
[13] = biological target: T1, Diacylglycerol O-acyltransferase 2 (Homo sapiens, UniProt Q96PD7); assay: Inhibition of human DGAT2
T1 sequence (Q96PD7 whole entry): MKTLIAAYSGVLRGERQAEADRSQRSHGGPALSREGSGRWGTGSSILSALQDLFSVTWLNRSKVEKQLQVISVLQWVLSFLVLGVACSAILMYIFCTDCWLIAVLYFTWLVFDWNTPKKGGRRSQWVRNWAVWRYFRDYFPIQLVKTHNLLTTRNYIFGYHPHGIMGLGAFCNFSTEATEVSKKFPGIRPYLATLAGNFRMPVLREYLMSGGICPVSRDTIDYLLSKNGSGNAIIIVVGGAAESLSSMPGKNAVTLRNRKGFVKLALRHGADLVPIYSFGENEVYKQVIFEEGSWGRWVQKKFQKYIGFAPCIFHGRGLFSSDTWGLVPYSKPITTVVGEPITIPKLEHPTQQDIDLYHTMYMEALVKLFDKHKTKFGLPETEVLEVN
Method in brief: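 IC50 against human DGAT2 in an enzymatic assay, reported as the geometric mean of at least three replicates with SEM.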

[14] = biological target: T2, Diacylglycerol O-acyltransferase 1 (Homo sapiens, UniProt O75907); assay: Inhibition of DGAT1 (unknown origin)
T2 sequence (O75907 whole entry): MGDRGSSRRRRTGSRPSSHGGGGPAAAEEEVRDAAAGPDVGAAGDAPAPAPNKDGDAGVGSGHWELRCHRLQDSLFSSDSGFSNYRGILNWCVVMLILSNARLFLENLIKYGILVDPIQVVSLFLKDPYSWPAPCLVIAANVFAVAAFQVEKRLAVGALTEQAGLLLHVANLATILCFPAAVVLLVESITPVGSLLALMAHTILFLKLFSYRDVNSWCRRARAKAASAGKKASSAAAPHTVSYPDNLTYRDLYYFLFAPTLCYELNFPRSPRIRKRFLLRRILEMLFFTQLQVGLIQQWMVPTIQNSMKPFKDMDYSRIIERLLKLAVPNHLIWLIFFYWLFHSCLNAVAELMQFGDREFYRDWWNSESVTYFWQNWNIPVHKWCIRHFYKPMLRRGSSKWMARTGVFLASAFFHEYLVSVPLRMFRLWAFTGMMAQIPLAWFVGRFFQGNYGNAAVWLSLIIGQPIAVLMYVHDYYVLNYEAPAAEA

[15] = Drug metabolism in human liver microsomes assessed as fraction of UGT-mediated glucuronidation preincubated for 5 mins followed by addition of NADPH regenerating system and measured after 2.5 to 60 mins; type: ADME
Method in brief: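 Fractions of metabolism attributed to CYP oxidation and UGT glucuronidation were derived from human liver microsomal incubations. For the glucuronidation arm, microsomes were supplemented with the UGT cofactor UDP-glucuronic acid.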

[16] = Apparent permeability of the compound at pH 7.4; type: ADME; conditions: not told
[17] = Thermodynamic solubility of the compound at pH 6.5; type: physicochemical; conditions: buffer, read-out: Therm_solubility
[18] = Half life in beagle dog at 5 mg/kg, po; type: ADME, organism-based, Canis lupus familiaris; conditions: in vivo
[19] = Volume of distribution at steady state in beagle dog at 1 mg/kg, iv; type: ADME, organism-based, Canis lupus familiaris; conditions: in vivo, read-out: Vdss
Method in brief: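 Male Beagle dogs, single iv dose, crystalline form of compound; value is the mean of two experiments.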

Rattus norvegicus [20] = assay: In vivo DGAT2 inhibition in po dosed sucrose-fed rat assessed as decrease in plasma triglyceride levels after 2 hrs; type: functional, organism-based
Method in brief: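 Rats fed a high-sucrose diet, single oral dose of test article or vehicle; plasma TG measured in tail-vein blood 2 h post dose; n = 7–8 per group; results as percent change from vehicle group, one-way ANOVA with Dunnett's test.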

[21] = Ratio of Cmax in beagle dog at 3 mg/kg, po qd administered for 1 month to IC50 for in vitro inhibition of dog DGAT2; type: organism-based, Canis lupus familiaris; conditions: in vivo
Method in brief: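 One-month toxicity study in Beagle dogs with N = 2/sex/dose. Plasma exposure at each dose level was referenced to the dog DGAT2 enzymatic IC50, reported as the geometric mean of at least three replicates.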

Canis familiaris [22] = assay: Unbound AUC in beagle dog at 3 mg/kg, po qd administered for 1 month; type: ADME, organism-based, Canis lupus familiaris; conditions: in vivo; method in brief: as §2
Canis familiaris [23] = assay: In vivo inhibition of DGAT2 in beagle dog assessed as coverage of in vitro IC50 for dog DGAT2 at 3 mg/kg, po qd administered for 1 month; type: functional, Canis lupus familiaris; set-up: scale not given: the % may be the effect or the level left
Method in brief: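 Beagle dogs, once-daily oral dosing for 14 days or 1 month; systemic exposure with sexes combined; coverage is the average % above dog DGAT2 IC50 at steady state over the 24 h dosing interval.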

Canis familiaris [24] = assay: Unbound Cmax in telemetered beagle dog at 50 mg/kg administered via oral gavage measured over 24 hrs; type: ADME, organism-based, Canis lupus familiaris; conditions: in vivo
Method in brief: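 Telemetered Beagle dogs given oral doses, with blood pressure and heart rate monitored after dosing alongside plasma exposure.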

CS(=O)(=O)O.O=C([C@@H]1CCCN(c2ccc3nc(C4(n5cc(Cl)cn5)CC4)[nH]c3n2)C1)N1CCCC1
fCmax (Rattus norvegicus [1]): 2020 nM
fAUC (Rattus norvegicus [2]): 4630 ng·h/mL
MTD at 336 h [3]: 75 mg/kg/day
fCmax (Canis familiaris [4]): 16.3 µM
fAUC (Canis familiaris [5]): 57500 ng·h/mL
Activity (Canis familiaris [6]): Non-Toxic
Activity (Canis familiaris [7]): Toxic
Activity (Canis familiaris [8]): Non-Toxic
Activity (Rattus norvegicus [9]): 92%
Activity (Rattus norvegicus [10]): 98%
Activity (Rattus norvegicus [11]): >99%
Activity (Canis familiaris [12]): 6 to 20 bpm

C[C@@H](c1nc2ccc(N3CCC[C@@H](C(=O)N4CCCC4)C3)nc2[nH]1)n1cc(Cl)cn1
IC50 [13]: 20 nM
IC50 [14]: > 50000 nM
Ratio [15]: 0.39
Papp [16]: 13.1 ×10⁻⁶ cm/s
solubility thermodynamic [17]: 285 µg/mL (≈ 666 µM)
half-life [18]: 3 h
Vd [19]: 0.54 L/kg
inhibition (Rattus norvegicus [20]): Dose-dependent effect
Ratio [21]: 11
fAUC (Canis familiaris [22]): 797 ng·h/mL
Activity (Canis familiaris [23]): 65%
fCmax (Canis familiaris [24]): 4.7 µM
